Experimental data from paper PMC9272570 (Journal of Drug Delivery Science and Technology, 2022).

Columns and labels:
[1] = Dissolution studies; type: physicochemical; details: 50 rpm
How it was run: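 900 ml medium (0.01 M phosphate buffer), 37 ± 0.5 °C. Load: 400 mg test compound or equivalent; formulations contained avicel and aerosil. 5 ml samples withdrawn at 5, 10, 15, 30, 45 and 60 min, filtered (0.45 μm) and replaced with fresh medium. Quantified by reversed-phase C18 HPLC (0.02 M KH2PO4 pH 6.8:acetonitrile 25:75). Cumulative amount dissolved expressed as % of load. Triplicates.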

[2] = system: jejuno-ileum; experiment: In-situ rabbit intestinal perfusion, jejuno-ileum; type: in vivo
How it was run: (§1)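 Rabbits were anaesthetised with IM chlorpromazine 2 mg/kg, then ketamine 45 mg/kg twice at a 15 min interval. The segment was cannulated (duodenum 15 cm, jejuno-ileum 30 cm) and rinsed with 37 °C saline. Test compound at 30 μg/ml in PBS with 10% v/v PEG 200 was perfused at 0.27 ml/min. Effluent was collected every 10 min for 2 h, weighed and assayed by HPLC-UV at 210 nm. Fa, ARL and L95% came from second-hour, water-flux-corrected Cout/Cin. Pathway was judged from PeA dependence on water flux.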

[3] = system: duodenum; experiment: In-situ rabbit intestinal perfusion, duodenum; type: in vivo
How it was run: as §1

[4] = SEM in brackets, n = 3, listed as lopinavir
[5] = from regression of absorptive clearance vs water flux

Cc1cccc(C)c1OCC(=O)N[C@@H](Cc1ccccc1)[C@@H](O)C[C@H](Cc1ccccc1)NC(=O)[C@H](C(C)C)N1CCCNC1=O [Pure Lopinavir, Lopinavir]
total amount liberated after 1 h ([1]; 1% w/v Tween 80 in phosphate buffer pH 6.8, 37 °C): 41.85 % of the dose | % DE (dissolution efficiency) ([1]; 900 ml 1% w/v Tween 80 in 0.01 M phosphate buffer pH 6.8, 37 °C, 60 min, SD, n = 3): 24.96 (1.48) % | ARL (anatomical reserve length) [2]: −240.22 cm | %Fa/L (percentage fraction absorbed per unit length) ([2]; SEM in brackets, n = 3): 1.17 (0.27) %cm^−1 | L95% (required length for 95% absorption) ([2]; SEM in brackets, n = 3): 339.54 (79.03) cm | Rout/Rin (fraction remaining after absorption) ([2]; SEM in brackets, n = 3): 0.657 (0.083) | L95% (required length for 95% absorption) [2, 4]: 339.54 cm | Absorption pathway: Paracellular [2, 5]: 0% | Absorption pathway: Transcellular [2, 5]: 100% | ARL (anatomical reserve length) [3]: −261.18 cm | %Fa/L (percentage fraction absorbed per unit length) ([3]; SEM in brackets, n = 3): 1.61 (0.454) %cm^−1 | L95% (required length for 95% absorption) ([3]; SEM in brackets, n = 3): 276.18 (121.5) cm | Rout/Rin (fraction remaining after absorption) ([3]; SEM in brackets, n = 3): 0.759 (0.068) | L95% (required length for 95% absorption) [3, 4]: 276.18 cm | Absorption pathway: Paracellular [3, 5]: 38.3% | Absorption pathway: Transcellular [3, 5]: 61.7%
